ChEMBL document CHEMBL3352624, “Vanillin-derived antiproliferative compounds influence Plk1 activity” (Bioorg Med Chem Lett, 2014)
pEC50, pIC50: −log10 of the molar value. Calls of active or inactive are those of the source. The rule behind the calls is not given here.

Tested on: HeLa
Test: Antiproliferative activity against human HeLa cells assessed as growth inhibition after 24 to 72 hrs
Assay type: functional, cell-based
Conditions: Homo sapiens, HeLa; read-out: EC50
Summary of the method: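 HeLa cells were exposed to compound for 24–72 h, with medium-only cells as control. Surviving cells are expressed as a percentage of control cell number at 72 h. n = 3.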

Compound | pEC50
COc1ccc(CCNCc2ccc(OCC(=O)N3CCCCC3)c(OC)c2)cc1OC | 4.06
COc1ccc(CCNCc2ccc(OCC(=O)NC(C)(C)C)c(OC)c2)cc1OC | < 4.00
COc1cc(CNCCc2ccc(S(N)(=O)=O)cc2)ccc1OCc1ccc(Cl)nc1 | 4.92
COc1cc(CNCCc2ccncc2)ccc1OCc1ccc(Cl)nc1 | 4.26
COc1cc(CNCCc2ccc(F)cc2)ccc1OCc1ccc(Cl)nc1 | 4.80
Clc1ccc(COc2ccc(CNCc3ccncc3)cc2)cc1 | 5.40
CCOc1cc(CNCc2ccncc2)ccc1OCc1ccc(Cl)cc1 | 5.60
COc1cc(OCc2ccc(Cl)cc2)ccc1CNCc1ccncc1 | 6.36
COc1cc(CNCC2CCCO2)ccc1OCc1ccc(Cl)nc1 (centres undefined) | 4.18
COc1cc(CNCCNC(=O)c2cnon2)ccc1OCc1ccc(Cl)nc1 | 4.62
COc1cc(CNCc2ccc3c(c2)OCO3)ccc1OCc1ccc(Cl)nc1 | 4.15
COc1ccc(CCNCc2ccc(OCc3ccc(Cl)nc3)c(OC)c2)cc1OC | 4.74
COc1cc(CNCCCN2CCOCC2)ccc1OCc1ccc(Cl)nc1 | < 4.00
COc1cc(CNCc2ccncc2)ccc1OCc1cnc(Cl)c(Cl)c1 | 6.66
COc1cc(OCc2ccc(Cl)nc2)ccc1CNCc1ccncc1 | 5.48
COc1cc(CNc2nc[nH]n2)ccc1OCc1ccc(Cl)nc1 | 4.16
COc1cc(CNCCc2c[nH]c3ccccc23)ccc1OCc1ccc(Cl)nc1 | 5.10
COc1cc(CNCCNc2ccnc3cc(Cl)ccc23)ccc1OCc1ccc(Cl)nc1 | 5.57
COc1cc(OCc2cnc(Cl)c(Cl)c2)ccc1CNCc1ccncc1 | 6.40
COc1cc(CNCCCN(C)C)ccc1OCc1ccc(Cl)nc1 | 5.30
COc1cc(CNCc2ccncc2)ccc1OCc1ccc(C(F)(F)F)cc1 | 5.62
COCCNCc1ccc(OCc2ccc(Cl)nc2)c(OC)c1 | 4.01
COc1ccc(CCNCc2ccc(OCC(=O)N3CCOCC3)c(OC)c2)cc1OC | 4.07
COc1cc(CNCCSc2nnnn2C)ccc1OCc1ccc(Cl)nc1 | 4.07
COc1ccc(CCNCc2ccc(OCc3cccs3)c(OC)c2)cc1OC | 4.74
COc1cc(CNCc2ccncc2)ccc1OCc1ccc(F)cc1 | 5.19
COc1ccc(COc2ccc(CNCc3ccncc3)cc2OC)cc1 | 5.30
COc1cc(CNCc2ccncc2)ccc1OCc1ccc(C)cc1 | 5.30
COc1cc(CNCc2ccncc2)ccc1OCc1ccc([N+](=O)[O-])cc1 | 6.36

The remaining lines, values ahead:

pEC50 | Compound
4.22 | COc1cc(CNCC(=O)c2ccccc2)ccc1OCc1ccc(Cl)nc1
6.40 | COc1cc(CNCc2ccncc2)ccc1OCc1ccc(Cl)nc1
5.30 | COc1cc(CNCc2cccnc2)ccc1OCc1ccc(Cl)nc1
4.74 | COc1cc(CNCCc2ccccc2F)ccc1OCc1ccc(Cl)nc1
5.21 | COc1cc(CNCc2ccccn2)ccc1OCc1c(Cl)cccc1Cl
5.40 | COc1cc(CNCc2ccncc2)ccc1OCc1ccc(Cl)c(Cl)c1
4.21 | COc1cc(CNCCc2ccccc2)ccc1OCc1ccc(Cl)nc1
6.05 | COc1cc(CNCc2ccncc2)ccc1OCc1ccc(Cl)cc1
5.41 | COc1cc(CNCc2ccncc2)ccc1OCc1ccc(Cl)cc1Cl
4.02 | COc1cc(CNCc2cccs2)ccc1OCc1ccc(Cl)nc1
5.29 | COc1cc(CNCc2ccncc2)ccc1OCc1ccccc1F
4.05 | COc1cc(CNCc2ccccc2)ccc1OCc1ccc(Cl)nc1
4.74 | COc1cc(CNCc2ccccn2)ccc1OCc1cccc(Cl)c1
4.89 | COc1cc(CNCc2ccccn2)ccc1OCc1ccc(Cl)c(Cl)c1
5.32 | COc1cc(CNCc2ccncc2)ccc1OCc1cccc(F)c1
4.66 | COc1cc(CNCc2ccccn2)ccc1OCc1ccccc1Cl

Same assay, conditions: hela

EC50 | Compound
ND(Insoluble) | COc1ccc(CCNCc2ccc(OCc3ccc(Cl)nc3)c(OC)c2)cc1
ND(Insoluble) | COc1cc(CNC2CCCCC2)ccc1OCc1ccc(Cl)nc1
ND(Insoluble) | COc1cc(CNCc2ccc(C(=O)O)cc2)ccc1OCc1ccc(Cl)nc1

Tested on: HeLa
Test: Induction of apoptosis in human HeLa cells assessed as increase in PARP cleavage at 33 uM after 48 hrs by Western blot analysis
Assay type: functional, cell-based
Conditions: not given
Summary of the method: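 HeLa cells were harvested 48 h after compound incubation, with untreated medium controls. Western blotting against Parp detected both full-length protein and its apoptotic cleavage product.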

Compound | Activity
COc1cc(CNCc2ccncc2)ccc1OCc1ccc(Cl)cc1 | Active

Tested on: HeLa
Test: Induction of apoptosis in human HeLa cells assessed as caspase-3/7 activation after 48 hrs […]
Assay type: functional, cell-based
Conditions: not given
Summary of the method: (§1)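 Caspase 3/7 activation in HeLa cells was read 48 h after treatment by luminescence and reported as relative RLU versus medium-only controls. n = 3, mean SD.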

Compound | Activity
COc1cc(CNCc2ccncc2)ccc1OCc1ccc(Cl)cc1 | Dose-dependent effect

Molecular target: Serine/threonine-protein kinase PLK1 (Homo sapiens, UniProt P53350)
Test: Inhibition of Plk1 immunoprecipitated from human HeLa cells using casein substrate after 12 to 26 hrs by autoradiography
Assay type: cell-based
Conditions: not given
Summary of the method: (§2)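 HeLa cells were synchronized and incubated with compound. Plk1, Plk2 or Plk3 was then immunoprecipitated from the cells and assayed for kinase activity with casein as substrate. Activity was read by autoradiography.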

Chain of Serine/threonine-protein kinase PLK1 (P53350 whole entry): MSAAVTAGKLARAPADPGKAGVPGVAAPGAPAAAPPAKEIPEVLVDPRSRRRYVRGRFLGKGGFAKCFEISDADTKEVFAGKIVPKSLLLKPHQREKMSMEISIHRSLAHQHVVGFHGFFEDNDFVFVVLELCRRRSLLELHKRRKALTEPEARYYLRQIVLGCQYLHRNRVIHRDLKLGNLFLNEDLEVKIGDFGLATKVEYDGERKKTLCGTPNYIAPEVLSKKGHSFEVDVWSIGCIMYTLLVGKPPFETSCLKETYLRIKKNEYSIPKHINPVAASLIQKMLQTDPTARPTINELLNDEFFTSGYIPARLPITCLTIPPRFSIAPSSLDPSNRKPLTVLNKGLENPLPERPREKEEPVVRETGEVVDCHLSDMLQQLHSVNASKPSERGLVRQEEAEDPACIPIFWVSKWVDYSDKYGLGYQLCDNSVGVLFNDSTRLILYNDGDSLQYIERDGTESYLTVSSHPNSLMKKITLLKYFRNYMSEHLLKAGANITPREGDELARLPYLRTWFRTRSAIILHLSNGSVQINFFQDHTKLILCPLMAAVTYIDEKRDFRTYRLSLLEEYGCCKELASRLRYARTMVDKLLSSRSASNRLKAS

pIC50 | Compound
8.52 | COc1cc(CNCc2ccncc2)ccc1OCc1ccc(Cl)cc1

Molecular target: Serine/threonine-protein kinase PLK2 (Homo sapiens, UniProt Q9NYY3)
Test: Inhibition of Plk2 immunoprecipitated from human HeLa cells using casein substrate after 12 to 26 hrs by autoradiography
Assay type: cell-based
Conditions: not given
Summary of the method: as §2

Chain of Serine/threonine-protein kinase PLK2 (Q9NYY3 whole entry): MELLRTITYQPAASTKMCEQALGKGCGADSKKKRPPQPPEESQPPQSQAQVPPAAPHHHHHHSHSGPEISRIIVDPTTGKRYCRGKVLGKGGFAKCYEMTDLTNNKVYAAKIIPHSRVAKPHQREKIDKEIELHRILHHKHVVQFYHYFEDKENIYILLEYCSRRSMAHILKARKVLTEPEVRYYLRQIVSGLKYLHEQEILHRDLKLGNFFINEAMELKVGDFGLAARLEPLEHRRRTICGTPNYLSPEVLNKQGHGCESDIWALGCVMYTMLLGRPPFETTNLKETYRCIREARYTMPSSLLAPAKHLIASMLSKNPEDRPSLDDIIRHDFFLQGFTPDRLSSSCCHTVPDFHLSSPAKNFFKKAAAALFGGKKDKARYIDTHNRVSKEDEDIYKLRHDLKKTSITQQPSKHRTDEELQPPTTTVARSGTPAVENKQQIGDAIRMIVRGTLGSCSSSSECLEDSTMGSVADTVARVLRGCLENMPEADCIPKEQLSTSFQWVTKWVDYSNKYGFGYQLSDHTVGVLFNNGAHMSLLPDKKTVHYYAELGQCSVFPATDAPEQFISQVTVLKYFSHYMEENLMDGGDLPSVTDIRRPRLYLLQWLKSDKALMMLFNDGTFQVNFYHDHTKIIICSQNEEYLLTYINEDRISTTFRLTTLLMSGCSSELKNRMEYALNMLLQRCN

pIC50 | Compound
< 5.00 | COc1cc(CNCc2ccncc2)ccc1OCc1ccc(Cl)cc1

Molecular target: Serine/threonine-protein kinase PLK3 (Homo sapiens, UniProt Q9H4B4)
Test: Inhibition of Plk3 immunoprecipitated from human HeLa cells using casein substrate after 12 to 26 hrs by autoradiography
Assay type: cell-based
Conditions: not given
Summary of the method: as §2

Chain of Serine/threonine-protein kinase PLK3 (Q9H4B4 whole entry): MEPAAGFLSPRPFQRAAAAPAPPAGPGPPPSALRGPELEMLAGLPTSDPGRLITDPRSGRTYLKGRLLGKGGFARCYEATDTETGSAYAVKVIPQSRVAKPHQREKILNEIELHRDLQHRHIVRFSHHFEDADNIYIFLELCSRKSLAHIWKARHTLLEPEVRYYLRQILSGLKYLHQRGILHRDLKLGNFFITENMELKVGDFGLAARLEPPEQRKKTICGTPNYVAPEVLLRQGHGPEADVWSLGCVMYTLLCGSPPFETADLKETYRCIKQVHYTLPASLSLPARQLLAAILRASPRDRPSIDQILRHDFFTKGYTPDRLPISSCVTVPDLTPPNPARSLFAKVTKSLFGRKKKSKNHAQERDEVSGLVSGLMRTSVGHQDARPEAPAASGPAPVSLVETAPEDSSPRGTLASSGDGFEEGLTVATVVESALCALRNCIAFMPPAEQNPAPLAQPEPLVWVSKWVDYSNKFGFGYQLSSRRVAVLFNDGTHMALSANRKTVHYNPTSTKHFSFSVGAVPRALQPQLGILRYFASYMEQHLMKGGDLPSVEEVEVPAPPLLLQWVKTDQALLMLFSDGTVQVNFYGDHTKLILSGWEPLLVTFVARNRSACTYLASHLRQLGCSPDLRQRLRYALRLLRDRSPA

pIC50 | Compound
< 5.00 | COc1cc(CNCc2ccncc2)ccc1OCc1ccc(Cl)cc1

Tested on: HeLa
Test: Induction of apoptosis in human HeLa cells assessed as caspase-3/7 activation at 1 nM to 66 uM by […]
Assay type: functional, cell-based
Conditions: TDE = time-dependent effect
Summary of the method: as §1

Compound | Activity
COc1cc(CNCc2ccncc2)ccc1OCc1ccc(Cl)cc1 | tde
